These results are taken from publication PMC9796011 (Journal of Gastroenterology and Hepatology, 2022).

In series [1] the test system is patients with biologic‐resistant CD. The series can be described thus: Phase 2a trial: Crohn's disease activity index. Type of series: in vivo, human. The settings on record: 10 + 15 ng/kg/min groups pooled, mean ± SD. Summed up: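 Patients (n = 24) were randomized 1:1:1 in blocks of three to placebo or 10 or 15 ng/kg/min test compound, infused 8 h/day for 7 days alongside ongoing biologic. Doctors scored CDAI by questionnaire at baseline and at 4, 6, 8, 16 and 24 weeks. Response was a drop of ≥50 points; remission was CDAI ≤150. Changes are mean ± SD, compared by t-test/ANOVA and, over 0–24 weeks, by a mixed-effects model.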

Series [2] in a line: Plasma concentration of adrenomedullin. Type of series: in vivo. The settings on record: human, intravenous. Summed up: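 Blood was drawn before and at 4, 8 and 10 h after the start of the 8-h infusion (10 or 15 ng/kg/min) on days 1 and 7, and at 4 and 8 weeks. Test compound was measured by automated ELISA. Cmax and Tmax were read directly from the data; AUC was computed over 0–10 h. Values are mean ± SD.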

A short description of series [3]: Trough level of infliximab. The class given is in vivo, human. The settings on record: CD patients; 4 and 8 weeks vs day 1. Summed up: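 Serum was collected immediately before each biologic dose. Infliximab trough levels were measured by ELISA at a contract lab in patients given placebo or 10 or 15 ng/kg/min test compound, infused 8 h/day for 7 days starting on the day of biologic dosing; changes were assessed at 8 weeks.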

Series [4] deals with patients with biologic‐resistant CD. The series can be described thus: CRP, fecal calprotectin and FIT. Type of series: in vivo, human. The note with it: CRP at 2, 4, 8 weeks; fecal calprotectin and FIT at 1 week; data not shown. Summed up: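 Adults with biologic-resistant CD at 16 Japanese centres were randomized 1:1:1 to placebo or 10 or 15 ng/kg/min of test compound, infused 8 h/day for 7 days from the day of biologic dosing. CRP was measured at 2, 4 and 8 weeks. Stool was collected before dosing and on day 8 for fecal calprotectin (fluorescence enzyme immunoassay) and FIT by a commercial lab. Groups were compared by t-test and ANOVA with Fisher's test.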

The test system is the same in series [5]. The series can be described thus: Safety evaluation: adverse events, vital signs. The class given is in vivo, human. Summed up: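 All 24 patients, hospitalized for the 7-day infusion of placebo or 10 or 15 ng/kg/min test compound (8 h/day), were assessed for AEs and SAEs throughout the study. Vital signs, blood and urine tests and 12-lead ECG were taken at set times after dosing, with screening within 2 weeks before therapy. Patients with systolic BP <90 mmHg or pulse <45 bpm were excluded.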

Another series relates to Crohn's disease. The note with it: cited from earlier work.

For the molecule `CC[C@H](C)[C@H](NC(=O)[C@H](CCC(N)=O)NC(=O)[C@H](Cc1c[nH]cn1)NC(=O)[C@H](C)NC(=O)[C@H](CC(C)C)NC(=O)[C@H](CCCCN)NC(=O)[C@H](CCC(N)=O)NC(=O)[C@@H](NC(=O)[C@@H](NC(=O)[C@@H]1CSSC[C@H](NC(=O)CNC(=O)[C@H](Cc2ccccc2)NC(=O)[C@H](CO)NC(=O)[C@H](CCCNC(=N)N)NC(=O)[C@H](CC(C)C)NC(=O)CNC(=O)[C@H](CCC(N)=O)NC(=O)[C@H](Cc2ccccc2)NC(=O)[C@H](CC(N)=O)NC(=O)[C@H](CC(N)=O)NC(=O)[C@H](CCSC)NC(=O)[C@H](CO)NC(=O)[C@H](CCC(N)=O)NC(=O)[C@H](CCCNC(=N)N)NC(=O)[C@@H](N)Cc2ccc(O)cc2)C(=O)N[C@@H](CCCNC(=N)N)C(=O)N[C@@H](Cc2ccccc2)C(=O)NCC(=O)N[C@@H]([C@@H](C)O)C(=O)N1)[C@@H](C)O)C(C)C)C(=O)N[C@@H](Cc1ccc(O)cc1)C(=O)N[C@@H](CCC(N)=O)C(=O)N[C@@H](Cc1ccccc1)C(=O)N[C@H](C(=O)N[C@@H](CC(=O)O)C(=O)N[C@@H](CCCCN)C(=O)N[C@@H](CC(=O)O)C(=O)N[C@@H](CCCCN)C(=O)N[C@@H](CC(=O)O)C(=O)N[C@@H](CC(N)=O)C(=O)N[C@H](C(=O)N[C@@H](C)C(=O)N1CCC[C@H]1C(=O)N[C@@H](CCCNC(=N)N)C(=O)N[C@@H](CO)C(=O)N[C@@H](CCCCN)C(=O)N[C@H](C(=O)N[C@@H](CO)C(=O)N1CCC[C@H]1C(=O)N[C@@H](CCC(N)=O)C(=O)NCC(=O)N[C@@H](Cc1ccc(O)cc1)C(N)=O)[C@@H](C)CC)C(C)C)[C@@H](C)O` [Adrenomedullin], in series [1] (4 weeks, n = 16), the “Changes in CDAI” value was −71 ± 83. Besides, the “Changes in CDAI” value in series [1] (6 weeks, n = 14) is −72 ± 67. For the same molecule, the “Changes in CDAI (primary endpoint)” value in series [1] (8 weeks, n = 15) is listed as −81 ± 73. Further, in series [1] (16 weeks, n = 10), the “Changes in CDAI” value is listed as −61 ± 51. Besides, in series [1] (24 weeks, n = 9), the “Changes in CDAI” value is reported as −81 ± 46. Moreover, the AUC(0-t) (as a rule, the area under the concentration-time curve up to a stated or last time point) in series [2] (10 ng/kg/min) turned out to be 0.247 ± 0.06 ng·h/mL. In series [2] (15 ng/kg/min), the AUC(0-t) stood at 0.441 ± 0.245 ng·h/mL and the Cmax (commonly the highest concentration seen after dosing) stood at 0.0653 ± 0.043 ng/mL. The “Trough levels of biologics (infliximab, adalimumab) after AM administration” value in series [3] is “did not change”. Besides, the “Changes in CRP levels, fecal calprotectin and FIT versus placebo” value in series [4] is on record as “no differences”. Besides, in series [5] (10 ng/kg/min, 8 patients), the “Any adverse events, patients (%)” value is listed as 7 (88%); the Deaths came to 0; the “Decrease in body weight, patients (%)” value is listed as 0; the “Dehydration, patients (%)” value came to 0. In series [5] (10 ng/kg/min, 8 patients), the “Dizziness, patients (%)” value is recorded as 1 (13%); the “Fever up, patients (%)” value stood at 0; the “Flushing, patients (%)” value is 1 (13%); the “Head discomfort, patients (%)” value is reported as 0. In series [5] (10 ng/kg/min, 8 patients), the “Headache, patients (%)” value is 3 (38%); the “Increase in transaminase level, patients (%)” value was 0; the “Lumbago, patients (%)” value came out at 0; the “Moderate to severe adverse events, patients (%)” value is reported as 1 (13%). For the same molecule, in series [5] (10 ng/kg/min, 8 patients), the “Nasopharyngitis, patients (%)” value is on record as 1 (13%); the “Palpitation, patients (%)” value is recorded as 1 (13%); the “Rash, patients (%)” value was 1 (13%); the “Right bundle branch block, patients (%)” value is given as 0. In series [5] (10 ng/kg/min, 8 patients), the “Serious adverse events, patients (%)” value was 0 and the “Vomiting, patients (%)” value turned out to be 0. In addition, in series [5] (15 ng/kg/min, 8 patients), the “Any adverse events, patients (%)” value is 8 (100%); the Deaths turned out to be 0; the “Decrease in body weight, patients (%)” value was determined as 0; the “Dehydration, patients (%)” value was 1 (13%). Besides, in series [5] (15 ng/kg/min, 8 patients), the “Dizziness, patients (%)” value stood at 0; the “Fever up, patients (%)” value is listed as 3 (38%); the “Flushing, patients (%)” value is reported as 1 (13%); the “Head discomfort, patients (%)” value is recorded as 1 (13%). Besides, in series [5] (15 ng/kg/min, 8 patients), the “Headache, patients (%)” value is listed as 7 (88%); the “Increase in transaminase level, patients (%)” value is given as 1 (13%); the “Lumbago, patients (%)” value was 0; the “Moderate to severe adverse events, patients (%)” value was 3 (38%). In series [5] (15 ng/kg/min, 8 patients), the “Nasopharyngitis, patients (%)” value is 2 (25%); the “Palpitation, patients (%)” value was 2 (25%); the “Rash, patients (%)” value is 1 (13%); the “Right bundle branch block, patients (%)” value is recorded as 1 (13%). In addition, the “Vomiting, patients (%)” value in series [5] (15 ng/kg/min, 8 patients) was 1 (13%). In addition, the “Changes in blood pressure and pulse rate” value in series [5] (all groups, throughout the drug administration period, data not shown) is reported as “did not observe any statistically significant changes”.

Turning to Infliximab, the “Annual risk of loss of infliximab response” value with Crohn's disease is reported as 13 % per patient‐year.
